Reference: publication PMC10769797 (The Oncologist, 2023)

Key:
[1] = system: patients with advanced solid tumors; test: Phase I dose-escalation safety: adverse events; assay type: in vivo, human
[2] = biological target: CDK7 (Homo sapiens, UniProt P50613); test: CDK7-target occupancy assay; assay type: in vivo
Method in brief: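 Skin biopsies were taken at baseline (≤14 days pre-dose) and 6–8 h postdose on days 1 and 15; PBMCs predose day 1 and 8 h postdose days 1 and 15. Lysates were labelled with a biotinylated probe. Anti-cyclin H captured CDK7/cyclin H on MSD plates. Unbound CDK7 was read with SULFO-TAG streptavidin, total with anti-CDK7 mAb. Skin occupancy was baseline-normalised unbound/total; PBMC occupancy was unbound versus day-1 predose.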

[3] = Plasma pharmacokinetics, noncompartmental analysis; assay type: in vivo, human
Method in brief: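 Oral dosing QD (part A1) or TIW (part A2). Intensive plasma samples were taken after the dose on cycle 1 days 1 and 15, for up to 24 h (A1) or 48 h (A2). Cmax, Tmax, AUC(0-Inf) and terminal half-life came from plasma concentrations by standard noncompartmental analysis, with descriptive statistics.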

Sequence of CDK7 (P50613 2-346 limits assumed): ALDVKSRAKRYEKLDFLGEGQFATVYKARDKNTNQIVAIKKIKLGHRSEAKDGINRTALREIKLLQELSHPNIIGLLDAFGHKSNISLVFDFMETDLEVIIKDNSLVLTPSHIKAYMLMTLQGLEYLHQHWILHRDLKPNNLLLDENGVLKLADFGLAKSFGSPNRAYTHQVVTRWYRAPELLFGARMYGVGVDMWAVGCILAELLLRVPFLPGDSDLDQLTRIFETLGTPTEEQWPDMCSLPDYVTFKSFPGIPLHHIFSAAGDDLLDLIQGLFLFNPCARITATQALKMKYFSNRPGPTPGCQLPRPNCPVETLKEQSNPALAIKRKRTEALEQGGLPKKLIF
Sequence of CDK7 (P51946 whole entry partner): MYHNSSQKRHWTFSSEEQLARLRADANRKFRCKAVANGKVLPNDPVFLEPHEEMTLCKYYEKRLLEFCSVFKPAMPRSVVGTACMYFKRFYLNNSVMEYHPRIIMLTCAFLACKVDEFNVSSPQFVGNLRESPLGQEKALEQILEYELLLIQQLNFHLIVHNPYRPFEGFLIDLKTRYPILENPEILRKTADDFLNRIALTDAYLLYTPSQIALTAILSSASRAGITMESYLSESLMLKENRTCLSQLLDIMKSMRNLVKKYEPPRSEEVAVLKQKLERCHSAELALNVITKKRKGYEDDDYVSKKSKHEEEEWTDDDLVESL
Sequence of CDK7 (P51948 whole entry partner): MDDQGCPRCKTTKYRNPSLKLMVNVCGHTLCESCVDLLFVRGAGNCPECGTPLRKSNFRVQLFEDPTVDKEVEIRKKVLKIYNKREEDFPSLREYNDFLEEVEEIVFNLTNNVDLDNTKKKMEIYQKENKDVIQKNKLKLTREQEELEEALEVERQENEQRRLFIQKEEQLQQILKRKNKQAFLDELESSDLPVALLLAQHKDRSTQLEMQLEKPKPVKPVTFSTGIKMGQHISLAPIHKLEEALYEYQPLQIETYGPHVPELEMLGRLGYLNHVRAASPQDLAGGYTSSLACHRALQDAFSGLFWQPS

Cc1cc(NC2CCN(C(=O)OC3CCN(C(=O)/C=C/CN(C)C)C3)CC2)n2ncc(C(C)C)c2n1 (stereo not shown) [LY3405105]
4 (36) n (%): TRAE: Asthenia ([1]; TIW (N = 11), Any grade)
6 (55) n (%): Patients with ≥1 TRAE ([1]; TIW (N = 11), Any grade)
1 (9) n (%): TRAE: Anemia ([1]; TIW (N = 11), Any grade) | TRAE: Nausea ([1]; TIW (N = 11), Any grade)
0 n (%): SAE related to study treatment: Abdominal pain ([1]; QD (N = 43), ≥Grade 3) | SAE related to study treatment: Hypotension ([1]; QD (N = 43), ≥Grade 3) | TRAE: Abdominal pain ([1]; QD (N = 43), ≥Grade 3) | TRAE: Asthenia ([1]; QD (N = 43), ≥Grade 3) | TRAE: Vomiting ([1]; QD (N = 43), ≥Grade 3) | Patients with ≥1 SAE related to study treatment ([1]; TIW (N = 11), Any grade) | SAE related to study treatment: Abdominal pain ([1]; TIW (N = 11), Any grade) | SAE related to study treatment: Acute kidney injury ([1]; TIW (N = 11), Any grade) | SAE related to study treatment: Alanine aminotransferase increase ([1]; TIW (N = 11), Any grade) | SAE related to study treatment: Diarrhea ([1]; TIW (N = 11), Any grade) | SAE related to study treatment: Dyspnea ([1]; TIW (N = 11), Any grade) | SAE related to study treatment: Hypotension ([1]; TIW (N = 11), Any grade) | SAE related to study treatment: Mucosal inflammation ([1]; TIW (N = 11), Any grade) | SAE related to study treatment: Nausea ([1]; TIW (N = 11), Any grade) | SAE related to study treatment: Ophthalmic herpes zoster ([1]; TIW (N = 11), Any grade) | SAE related to study treatment: Platelet count decrease ([1]; TIW (N = 11), Any grade) | TRAE: Abdominal pain ([1]; TIW (N = 11), Any grade) | TRAE: Diarrhea ([1]; TIW (N = 11), Any grade) | TRAE: Fatigue ([1]; TIW (N = 11), Any grade) | TRAE: Platelet count decrease ([1]; TIW (N = 11), Any grade) | TRAE: Vomiting ([1]; TIW (N = 11), Any grade) | Patients with ≥1 SAE related to study treatment ([1]; TIW (N = 11), ≥Grade 3) | Patients with ≥1 TRAE ([1]; TIW (N = 11), ≥Grade 3) | SAE related to study treatment: Abdominal pain ([1]; TIW (N = 11), ≥Grade 3) | SAE related to study treatment: Acute kidney injury ([1]; TIW (N = 11), ≥Grade 3) | SAE related to study treatment: Alanine aminotransferase increase ([1]; TIW (N = 11), ≥Grade 3) | SAE related to study treatment: Diarrhea ([1]; TIW (N = 11), ≥Grade 3) | SAE related to study treatment: Dyspnea ([1]; TIW (N = 11), ≥Grade 3) | SAE related to study treatment: Hypotension ([1]; TIW (N = 11), ≥Grade 3) | SAE related to study treatment: Mucosal inflammation ([1]; TIW (N = 11), ≥Grade 3) | SAE related to study treatment: Nausea ([1]; TIW (N = 11), ≥Grade 3) | SAE related to study treatment: Ophthalmic herpes zoster ([1]; TIW (N = 11), ≥Grade 3) | SAE related to study treatment: Platelet count decrease ([1]; TIW (N = 11), ≥Grade 3) | TRAE: Abdominal pain ([1]; TIW (N = 11), ≥Grade 3) | TRAE: Anemia ([1]; TIW (N = 11), ≥Grade 3) | TRAE: Asthenia ([1]; TIW (N = 11), ≥Grade 3) | TRAE: Diarrhea ([1]; TIW (N = 11), ≥Grade 3) | TRAE: Fatigue ([1]; TIW (N = 11), ≥Grade 3) | TRAE: Nausea ([1]; TIW (N = 11), ≥Grade 3) | TRAE: Platelet count decrease ([1]; TIW (N = 11), ≥Grade 3) | TRAE: Vomiting ([1]; TIW (N = 11), ≥Grade 3) | SAE related to study treatment: Abdominal pain ([1]; Total (N = 54), ≥Grade 3) | SAE related to study treatment: Hypotension ([1]; Total (N = 54), ≥Grade 3) | TRAE: Abdominal pain ([1]; Total (N = 54), ≥Grade 3) | TRAE: Asthenia ([1]; Total (N = 54), ≥Grade 3) | TRAE: Vomiting ([1]; Total (N = 54), ≥Grade 3)
3 (6) n (%): TRAE: Platelet count decrease ([1]; Total (N = 54), ≥Grade 3)
8 (19) n (%): TRAE: Fatigue ([1]; QD (N = 43), Any grade) | TRAE: Vomiting ([1]; QD (N = 43), Any grade)
8 (15) n (%): TRAE: Fatigue ([1]; Total (N = 54), Any grade) | TRAE: Vomiting ([1]; Total (N = 54), Any grade)
9 (21) n (%): TRAE: Nausea ([1]; QD (N = 43), Any grade)
29 (67) n (%): Patients with ≥1 TRAE ([1]; QD (N = 43), Any grade)
2 (5) n (%): SAE related to study treatment: Diarrhea ([1]; QD (N = 43), Any grade) | TRAE: Asthenia ([1]; QD (N = 43), Any grade) | SAE related to study treatment: Diarrhea ([1]; QD (N = 43), ≥Grade 3) | TRAE: Anemia ([1]; QD (N = 43), ≥Grade 3) | TRAE: Diarrhea ([1]; QD (N = 43), ≥Grade 3)
18 (42) n (%): TRAE: Diarrhea ([1]; QD (N = 43), Any grade)
18 (33) n (%): TRAE: Diarrhea ([1]; Total (N = 54), Any grade)
7 (13) n (%): Patients with ≥1 SAE related to study treatment ([1]; Total (N = 54), Any grade)
64.8%: Patients reporting at least one treatment-related adverse event (TRAE) ([1]; all patients (N = 54))
1 to 2 h: Median time to maximum concentration ([3]; oral dosing, patients)
approximately 1000 ng h/mL: Start of the steady-state AUC range where DLTs were observed ([1]; part A1, corresponds to doses of 30 to 45 mg QD)
1 (2) n (%): SAE related to study treatment: Abdominal pain ([1]; QD (N = 43), Any grade) | SAE related to study treatment: Acute kidney injury ([1]; QD (N = 43), Any grade) | SAE related to study treatment: Alanine aminotransferase increase ([1]; QD (N = 43), Any grade) | SAE related to study treatment: Dyspnea ([1]; QD (N = 43), Any grade) | SAE related to study treatment: Hypotension ([1]; QD (N = 43), Any grade) | SAE related to study treatment: Mucosal inflammation ([1]; QD (N = 43), Any grade) | SAE related to study treatment: Nausea ([1]; QD (N = 43), Any grade) | SAE related to study treatment: Ophthalmic herpes zoster ([1]; QD (N = 43), Any grade) | SAE related to study treatment: Platelet count decrease ([1]; QD (N = 43), Any grade) | SAE related to study treatment: Acute kidney injury ([1]; QD (N = 43), ≥Grade 3) | SAE related to study treatment: Alanine aminotransferase increase ([1]; QD (N = 43), ≥Grade 3) | SAE related to study treatment: Dyspnea ([1]; QD (N = 43), ≥Grade 3) | SAE related to study treatment: Mucosal inflammation ([1]; QD (N = 43), ≥Grade 3) | SAE related to study treatment: Nausea ([1]; QD (N = 43), ≥Grade 3) | SAE related to study treatment: Ophthalmic herpes zoster ([1]; QD (N = 43), ≥Grade 3) | SAE related to study treatment: Platelet count decrease ([1]; QD (N = 43), ≥Grade 3) | TRAE: Fatigue ([1]; QD (N = 43), ≥Grade 3) | TRAE: Nausea ([1]; QD (N = 43), ≥Grade 3) | SAE related to study treatment: Abdominal pain ([1]; Total (N = 54), Any grade) | SAE related to study treatment: Acute kidney injury ([1]; Total (N = 54), Any grade) | SAE related to study treatment: Alanine aminotransferase increase ([1]; Total (N = 54), Any grade) | SAE related to study treatment: Dyspnea ([1]; Total (N = 54), Any grade) | SAE related to study treatment: Hypotension ([1]; Total (N = 54), Any grade) | SAE related to study treatment: Mucosal inflammation ([1]; Total (N = 54), Any grade) | SAE related to study treatment: Nausea ([1]; Total (N = 54), Any grade) | SAE related to study treatment: Ophthalmic herpes zoster ([1]; Total (N = 54), Any grade) | SAE related to study treatment: Platelet count decrease ([1]; Total (N = 54), Any grade) | SAE related to study treatment: Acute kidney injury ([1]; Total (N = 54), ≥Grade 3) | SAE related to study treatment: Alanine aminotransferase increase ([1]; Total (N = 54), ≥Grade 3) | SAE related to study treatment: Dyspnea ([1]; Total (N = 54), ≥Grade 3) | SAE related to study treatment: Mucosal inflammation ([1]; Total (N = 54), ≥Grade 3) | SAE related to study treatment: Nausea ([1]; Total (N = 54), ≥Grade 3) | SAE related to study treatment: Ophthalmic herpes zoster ([1]; Total (N = 54), ≥Grade 3) | SAE related to study treatment: Platelet count decrease ([1]; Total (N = 54), ≥Grade 3) | TRAE: Fatigue ([1]; Total (N = 54), ≥Grade 3) | TRAE: Nausea ([1]; Total (N = 54), ≥Grade 3)
Seven: Patients with dose-limiting toxicities ([1]; all 54 enrolled patients, all DLTs in part A1 (QD))
6 (11) n (%): TRAE: Abdominal pain ([1]; Total (N = 54), Any grade) | TRAE: Anemia ([1]; Total (N = 54), Any grade) | TRAE: Asthenia ([1]; Total (N = 54), Any grade) | TRAE: Platelet count decrease ([1]; Total (N = 54), Any grade) | Patients with ≥1 SAE related to study treatment ([1]; Total (N = 54), ≥Grade 3)
6 (14) n (%): TRAE: Abdominal pain ([1]; QD (N = 43), Any grade) | TRAE: Platelet count decrease ([1]; QD (N = 43), Any grade) | Patients with ≥1 SAE related to study treatment ([1]; QD (N = 43), ≥Grade 3)
exposures increased with dose: Dose dependence of plasma exposure ([3]; 1 to 45 mg QD day 1, 1 to 35 mg QD day 15, 2 to 8 mg TIW day 1 and day 15)
15 to 19 h: Geometric mean terminal elimination half-life ([3]; oral dosing, assessed in the TIW group)
2 (4) n (%): SAE related to study treatment: Diarrhea ([1]; Total (N = 54), Any grade) | SAE related to study treatment: Diarrhea ([1]; Total (N = 54), ≥Grade 3) | TRAE: Anemia ([1]; Total (N = 54), ≥Grade 3) | TRAE: Diarrhea ([1]; Total (N = 54), ≥Grade 3)
20 mg: Maximum tolerated dose (MTD) ([1]; QD, oral monotherapy, patients) | Recommended phase II dose (RP2D) ([1]; QD, oral monotherapy, patients)
35 (65) n (%): Patients with ≥1 TRAE ([1]; Total (N = 54), Any grade)
≥ 15 mg: Dose at which near maximal CDK7-target occupancy was achieved ([2]; QD, steady state on day 15)
7 (16) n (%): Patients with ≥1 SAE related to study treatment ([1]; QD (N = 43), Any grade)
> 75%: CDK7 target occupancy ([2]; ≥15 mg once daily)
3 (7) n (%): TRAE: Platelet count decrease ([1]; QD (N = 43), ≥Grade 3)
up to 90%: CDK7-target occupancy observed ([2]; highest observed in the trial)
no DLT was observed: Dose-limiting toxicity ([1]; part A1, 20 mg QD) | Dose-limiting toxicity ([1]; part A1, 1, 2, 4, 8, 15, or 30 mg QD) | Dose-limiting toxicity ([1]; part A2 (TIW), 2 mg, 4 mg, or 8 mg)
5 (12) n (%): TRAE: Anemia ([1]; QD (N = 43), Any grade)
75%: CDK7-target occupancy (near maximal) ([2]; skin and peripheral blood, day 15, ≥15 mg QD)
10 (19) n (%): TRAE: Nausea ([1]; Total (N = 54), Any grade) | Patients with ≥1 TRAE ([1]; Total (N = 54), ≥Grade 3)
10 (23) n (%): Patients with ≥1 TRAE ([1]; QD (N = 43), ≥Grade 3)
approximately 500 ng h/mL: Steady-state AUC above which maximum skin target occupancy occurred ([2]; part A1, skin, day 15, corresponds to doses at 15 mg QD)
